For eight molecules, Activity results are on record in ChEMBL document CHEMBL1629633, “Prevalence of sulfonamide resistance genes in bacterial isolates from manured agricultural soils and pig slurry in the United Kingdom” (2009).

The nature of test [1]: Antimicrobial activity against Acinetobacter sp. N2 isolate C439 harboring sul1 to sul3 genes assessed as antibiotic resistance breakpoint by agar dilution method. The class given is functional. In outline: (§1)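 Agar dilution on Iso-Sensitest agar for MICs and resistance breakpoints. Each isolate's inoculum (100 μl) was adjusted to OD600 0.4. Isolates came from soil cores of a field given pig slurry, or from the pig slurry itself. They were picked from nonselective or antibiotic plates incubated aerobically at 28°C, purified by restreaking, checked for sul genes by PCR and identified by 16S rRNA sequencing.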
Background: Agar dilution tests growth on a series of plates holding different concentrations.

Test [2] has as its system Pseudomonas lini. Put plainly: Antimicrobial activity against Pseudomonas lini isolate C701 harboring sul1 to sul3 genes assessed as antibiotic resistance breakpoint by agar dilution method. The class given is functional. The method in brief:
as §1

The subject of test [3] is Aerococcus viridans. Put plainly: Antimicrobial activity against Aerococcus viridans isolate PGS22 harboring sul1 to sul3 genes assessed as antibiotic resistance breakpoint by agar dilution method. The test is classed as functional. The method in brief:
as §1

The test system of test [4] is Stenotrophomonas maltophilia. Put plainly: Antimicrobial activity against Stenotrophomonas maltophilia isolate C422 harboring sul1 to sul3 genes assessed as antibiotic resistance breakpoint by agar dilution method. The class given is functional. In outline: (§2)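 Isolates were recovered from manured clay soil or pig slurry on Iso-Sensitest agar at 28°C. sul genes were detected by PCR, and identity was assigned by ~800 bp 16S rRNA sequencing. MICs and resistance breakpoints were found by agar dilution on Iso-Sensitest agar, with each inoculum (100 μl) adjusted to OD600 0.4.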

Test [5] concerns Lysinibacillus sphaericus. As to the kind of experiment: Antimicrobial activity against Bacillus sphaericus isolate C237 harboring sul1 to sul3 genes assessed as antibiotic resistance breakpoint by agar dilution method. The test is classed as functional. The method in brief:
as §1

Test [6] has as its system Acinetobacter lwoffii. As to the kind of experiment: Antimicrobial activity against Acinetobacter lwoffii isolate C2 harboring sul1 to sul3 genes assessed as antibiotic resistance breakpoint by agar dilution method. The test is classed as functional. In outline: as §1
In test [7] the test system is Providencia stuartii. Put plainly: Antimicrobial activity against Providencia stuartii isolate C167 harboring sul1 to sul3 genes assessed as antibiotic resistance breakpoint by agar dilution method. The test is classed as functional. In outline: as §1
The test system of test [8] is Enterococcus hirae. As to the kind of experiment: Antimicrobial activity against Enterococcus hirae isolate PGS48 harboring sul1 to sul3 genes assessed as antibiotic resistance breakpoint by agar dilution method. The test is classed as functional. In outline:
as §1

The subject of test [9] is Arthrobacter arilaitensis. Put plainly: Antimicrobial activity against Arthrobacter arilaitensis isolate C361 harboring sul1 to sul3 genes assessed as antibiotic resistance breakpoint by agar dilution method. The test is classed as functional, Glutamicibacter arilaitensis. In outline:
as §1

Test [10] is described as follows: Antimicrobial activity against Acinetobacter sp. An9 isolate PGS49 harboring sul1 to sul3 genes assessed as antibiotic resistance breakpoint by agar dilution method. The test is classed as functional. The method in brief: as §1
Test [11] concerns Acinetobacter lwoffii. As to the kind of experiment: Antimicrobial activity against Acinetobacter lwoffii isolate PGS47 harboring sul1 to sul3 genes assessed as antibiotic resistance breakpoint by agar dilution method. The class given is functional. In outline: as §1
The subject of test [12] is Enterococcus sulfureus. As to the kind of experiment: Antimicrobial activity against Enterococcus sulfureus isolate PGS61 harboring sul1 to sul3 genes assessed as antibiotic resistance breakpoint by agar dilution method. The test is classed as functional. The method in brief:
as §1

Test [13] relates to Acinetobacter lwoffii. Put plainly: Antimicrobial activity against Acinetobacter lwoffii isolate C15 harboring sul1 to sul3 genes assessed as antibiotic resistance breakpoint by agar dilution method. The class given is functional. In outline: as §1
Test [14] can be described thus: Antimicrobial activity against Psychrobacter ikaite isolate C20 harboring sul1 to sul3 genes assessed as antibiotic resistance breakpoint by agar dilution method. The class given is functional. The method in brief:
as §1

Test [15] in a line: Antimicrobial activity against Psychrobacter sp. DY9-2 isolate C711 harboring sul1 to sul3 genes assessed as antibiotic resistance breakpoint by agar dilution method. The test is classed as functional. The method in brief:
as §2

The subject of test [16] is Psychrobacter frigidicola. As to the kind of experiment: Antimicrobial activity against Psychrobacter frigidicola isolate C712 harboring sul1 to sul3 genes assessed as antibiotic resistance breakpoint by agar dilution method. The test is classed as functional. In outline: as §1
A short description of test [17]: Antimicrobial activity against Psychrobacter ikaite isolate C713 harboring sul1 to sul3 genes assessed as antibiotic resistance breakpoint by agar dilution method. The test is classed as functional. The method in brief:
as §2

Test [18] deals with Acinetobacter calcoaceticus. As to the kind of experiment: Antimicrobial activity against Acinetobacter calcoaceticus isolate C35 harboring sul1 to sul3 genes assessed as antibiotic resistance breakpoint by agar dilution method. The test is classed as functional. In outline: as §1
Test [19] relates to Acinetobacter calcoaceticus. Put plainly: Antimicrobial activity against Acinetobacter calcoaceticus isolate C36 harboring sul1 to sul3 genes assessed as antibiotic resistance breakpoint by agar dilution method. The test is classed as functional. The method in brief: as §1
Test [20] deals with Acinetobacter lwoffii. Put plainly: Antimicrobial activity against Acinetobacter lwoffii isolate C37 harboring sul1 to sul3 genes assessed as antibiotic resistance breakpoint by agar dilution method. The test is classed as functional. The method in brief: as §1
For test [21], the system named is Acinetobacter rhizosphaerae. Put plainly: Antimicrobial activity against Acinetobacter rhizosphaerae isolate C44 harboring sul1 to sul3 genes assessed as antibiotic resistance breakpoint by agar dilution method. The test is classed as functional. In outline:
as §1

The test system of test [22] is Acinetobacter lwoffii. Put plainly: Antimicrobial activity against Acinetobacter lwoffii isolate C141 harboring sul1 to sul3 genes assessed as antibiotic resistance breakpoint by agar dilution method. The class given is functional. In outline:
as §1

Test [23] has as its system Bacillus psychrodurans. As to the kind of experiment: Antimicrobial activity against Bacillus psychrodurans isolate C328 harboring sul1 to sul3 genes assessed as antibiotic resistance breakpoint by agar dilution method. The class given is functional, Psychrobacillus psychrodurans. In outline:
as §1

Test [24] deals with Shigella flexneri. Put plainly: Antimicrobial activity against Shigella flexneri isolate C506 harboring sul1 to sul3 genes assessed as antibiotic resistance breakpoint by agar dilution method. The class given is functional. The method in brief:
as §2

Test [25] relates to Pseudomonas putida. Put plainly: Antimicrobial activity against Pseudomonas putida isolate C231 harboring sul1 to sul3 genes assessed as antibiotic resistance breakpoint by agar dilution method. The test is classed as functional. In outline: as §1
Test [26] concerns Pseudomonas borealis. Put plainly: Antimicrobial activity against Pseudomonas borealis isolate C5 harboring sul1 to sul3 genes assessed as antibiotic resistance breakpoint by agar dilution method. The class given is functional. The method in brief: as §1
Test [27] has as its system Aerococcus viridans. Put plainly: Antimicrobial activity against Aerococcus viridans isolate PGS21 harboring sul1 to sul3 genes assessed as antibiotic resistance breakpoint by agar dilution method. The class given is functional. In outline:
as §1

Test [28] concerns Acinetobacter baumannii. As to the kind of experiment: Antimicrobial activity against Acinetobacter baumannii isolate C442 harboring sul1 to sul3 genes assessed as antibiotic resistance breakpoint by agar dilution method. The class given is functional. In outline:
as §1

Test [29] relates to Pseudomonas fluorescens. As to the kind of experiment: Antimicrobial activity against Pseudomonas fluorescens isolate C131 harboring sul1 to sul3 genes assessed as antibiotic resistance breakpoint by agar dilution method. The class given is functional. In outline:
as §1

Test [30] can be described thus: Antimicrobial activity against Psychrobacter ikaite isolate C410 harboring sul1 to sul3 genes assessed as antibiotic resistance breakpoint by agar dilution method. The class given is functional. In outline: as §2

SMILES strings stand for the structures.

Take `CN[C@@H]1[C@H](O[C@H]2[C@H](O[C@H]3[C@H](O)[C@@H](O)[C@H](N=C(N)N)[C@@H](O)[C@@H]3N=C(N)N)O[C@@H](C)[C@]2(O)C=O)O[C@@H](CO)[C@H](O)[C@H]1O` [STREPTOMYCIN]: the Activity in [1], in [2], in [3], in test [4], in [5] and in [6] was 16 µg/mL throughout. Moreover, the Activity in test [7], in test [8], in test [9], in [10], in test [11] and in test [12] was 16 µg/mL in each case. For the same molecule, the Activity in test [13], in test [14], in test [15], in test [16], in test [17] and in [18] was 16 µg/mL throughout. In addition, the Activity in test [19], in test [20], in test [21], in test [22], in test [23] and in test [24] was 16 µg/mL throughout.
As for `CC1(C)S[C@@H]2[C@H](NC(=O)[C@H](N)c3ccccc3)C(=O)N2[C@H]1C(=O)O` [AMPICILLIN], the Activity in test [2], in [25], in [22] and in test [24] was 16 µg/mL each time.
`O=C(N[C@H](CO)[C@H](O)c1ccc([N+](=O)[O-])cc1)C(Cl)Cl` [CHLORAMPHENICOL]: the Activity in [3], in test [6], in test [26], in test [9], in [25] and in test [27] was 16 µg/mL throughout. Moreover, the Activity in test [13], in [14], in test [17], in [18], in [19] and in [20] was 16 µg/mL throughout. The Activity in test [21], in test [22], in test [23], in test [28] and in [24] was 16 µg/mL in each case.
For the molecule `COc1cc(Cc2cnc(N)nc2N)cc(OC)c1OC` [TRIMETHOPRIM], the Activity in [1], in [2], in [5], in test [6], in test [13] and in test [14] was 16 µg/mL in each case. For the same molecule, the Activity in test [15], in test [16], in [17], in [18], in test [19] and in test [20] was 16 µg/mL throughout. Besides, the Activity in [21], in test [22] and in test [24] was 16 µg/mL throughout.
For the molecule `NC[C@@H]1O[C@H](O[C@H]2[C@@H](O)[C@H](O[C@@H]3[C@@H](O)[C@H](N)C[C@H](N)[C@H]3O[C@H]3O[C@H](CN)[C@@H](O)[C@H](O)[C@H]3N)O[C@@H]2CO)[C@H](N)[C@@H](O)[C@@H]1O` [FRAMYCETIN], the Activity in test [3], in test [9], in test [25], in test [13], in test [21] and in test [22] was 8 µg/mL each time. Further, the Activity in test [23] and in test [24] was 8 µg/mL throughout.
In the case of `CCn1cc(C(=O)O)c(=O)c2ccc(C)nc21` [NALIDIXIC ACID], the Activity in test [1], in [2], in [3], in [5], in [6] and in [9] was 16 µg/mL throughout. Moreover, the Activity in test [25], in [10], in test [11], in test [13], in [14] and in [15] was 16 µg/mL throughout. The Activity in [16], in test [17], in [18], in test [19], in test [20] and in [21] was 16 µg/mL in each case. Besides, the Activity in [22], in test [23], in test [28] and in test [24] was 16 µg/mL each time.
Regarding `NC[C@H]1O[C@H](O[C@H]2[C@H](O)[C@@H](O[C@H]3O[C@H](CO)[C@@H](O)[C@H](N)[C@H]3O)[C@H](N)C[C@@H]2N)[C@H](O)[C@@H](O)[C@@H]1O` [KANAMYCIN], the Activity in test [22], in [23] and in [24] was 16 µg/mL each time.
On to `CN(C)[C@@H]1C(O)=C(C(N)=O)C(=O)[C@@]2(O)C(O)=C3C(=O)c4c(O)cccc4[C@@](C)(O)[C@H]3C[C@@H]12` [TETRACYCLINE], for which the Activity in test [1], in test [3], in [29], in [6], in test [7] and in test [8] was 8 µg/mL throughout. Further, the Activity in test [26], in [9], in [25], in [30], in [12] and in [27] was 8 µg/mL in each case. The Activity in [13], in test [14], in test [15], in [16], in test [17] and in test [18] was 8 µg/mL throughout. Besides, the Activity in test [19], in test [20], in test [21], in test [22], in [23] and in test [28] was 8 µg/mL throughout. The Activity in [24] came to 8 µg/mL.
